Experiments:
hu-mPRα [1] = molecular target: T1, hu-mPRα (Homo sapiens, UniProt Q86WK9); experiment: hu-mPRα steroid binding assay; details: for RBA (Relative Binding Affinity): compared with progesterone (=100), human mPRα; for binding to hu-mPRα (in words): this study, Fig. 1, Table 1
T1 sequence (Q86WK9 1-346): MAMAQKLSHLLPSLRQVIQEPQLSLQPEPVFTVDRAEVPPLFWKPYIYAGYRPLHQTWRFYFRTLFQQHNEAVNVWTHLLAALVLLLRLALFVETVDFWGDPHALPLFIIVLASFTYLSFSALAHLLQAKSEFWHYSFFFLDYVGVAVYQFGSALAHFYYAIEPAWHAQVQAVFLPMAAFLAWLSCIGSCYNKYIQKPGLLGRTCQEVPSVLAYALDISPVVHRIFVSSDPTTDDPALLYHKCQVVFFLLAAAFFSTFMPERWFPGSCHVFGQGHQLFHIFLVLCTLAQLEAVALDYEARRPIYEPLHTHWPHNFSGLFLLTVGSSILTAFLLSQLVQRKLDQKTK

hu-mPRα [2] = molecular target: T1, hu-mPRα; experiment: MAPK activation assay; type: cell-based; details: 100 nM, 10 min, mPRα-transfected MDA-MB-231 cells
Procedure, shortened: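 Control and mPRα-transfected MDA-MB-231 cells were serum-starved 5–6 days, then treated 10 min with progestins (100 nM; 1–100 nM for concentration-response), with EGF as positive control. Lysis was in RIPA buffer plus protease inhibitors. Lysate (10 μg/lane, non-reducing) ran on duplicate SDS gels, was blotted, and was probed for total or phospho-p42/44 with rabbit monoclonals, then HRP anti-rabbit 1 h. Detection was by chemiluminescence on film. Runs were repeated 3–4 times, with statistics versus vehicle.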

human PR-B = molecular target: T2, human PR-B (Homo sapiens, UniProt P06401); experiment: nPR luciferase reporter assay; type: cell-based; details: for nPR antagonist activity: 20 and 100 nM in the presence of 5 nM progesterone
T2 sequence (P06401 1-933): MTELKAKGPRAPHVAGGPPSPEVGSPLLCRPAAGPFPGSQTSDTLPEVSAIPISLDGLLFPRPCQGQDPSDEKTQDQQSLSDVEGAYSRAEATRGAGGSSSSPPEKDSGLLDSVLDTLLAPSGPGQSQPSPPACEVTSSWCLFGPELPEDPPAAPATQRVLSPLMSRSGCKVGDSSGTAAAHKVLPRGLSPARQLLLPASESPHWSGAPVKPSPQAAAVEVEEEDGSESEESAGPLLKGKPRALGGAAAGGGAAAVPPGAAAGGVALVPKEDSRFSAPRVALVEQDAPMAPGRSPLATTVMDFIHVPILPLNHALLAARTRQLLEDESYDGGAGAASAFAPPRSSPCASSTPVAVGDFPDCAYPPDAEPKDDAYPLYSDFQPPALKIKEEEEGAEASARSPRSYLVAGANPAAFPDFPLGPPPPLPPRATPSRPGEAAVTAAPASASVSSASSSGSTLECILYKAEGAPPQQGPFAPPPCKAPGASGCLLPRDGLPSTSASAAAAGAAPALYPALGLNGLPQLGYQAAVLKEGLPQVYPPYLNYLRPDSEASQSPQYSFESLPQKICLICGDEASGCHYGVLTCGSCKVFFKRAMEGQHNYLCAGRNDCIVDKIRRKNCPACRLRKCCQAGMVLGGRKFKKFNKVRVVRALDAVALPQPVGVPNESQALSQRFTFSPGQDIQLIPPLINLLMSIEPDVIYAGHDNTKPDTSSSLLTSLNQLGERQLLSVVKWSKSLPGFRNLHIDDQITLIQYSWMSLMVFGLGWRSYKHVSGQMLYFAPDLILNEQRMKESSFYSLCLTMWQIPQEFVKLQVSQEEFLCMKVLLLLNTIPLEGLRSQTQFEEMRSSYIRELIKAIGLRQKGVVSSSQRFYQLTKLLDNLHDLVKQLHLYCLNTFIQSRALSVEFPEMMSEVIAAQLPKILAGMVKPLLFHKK
Procedure, shortened: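 MCF-7 cells in phenol red-free DMEM were co-transfected with human PR-B vector (0.25 μg), MMTV-luciferase reporter (0.6 μg) and Renilla pRL-TK (0.5 μg). […] Cells grew overnight to 90% confluence. Dual-luciferase readings were taken, 10 s each. Firefly/Renilla ratio was reported, in triplicate.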

human nPR = molecular target: T3, human nPR (Homo sapiens, UniProt P06401); experiment: nPR steroid binding assay; details: that of progesterone
T3 sequence (P06401 679-933 limits assumed): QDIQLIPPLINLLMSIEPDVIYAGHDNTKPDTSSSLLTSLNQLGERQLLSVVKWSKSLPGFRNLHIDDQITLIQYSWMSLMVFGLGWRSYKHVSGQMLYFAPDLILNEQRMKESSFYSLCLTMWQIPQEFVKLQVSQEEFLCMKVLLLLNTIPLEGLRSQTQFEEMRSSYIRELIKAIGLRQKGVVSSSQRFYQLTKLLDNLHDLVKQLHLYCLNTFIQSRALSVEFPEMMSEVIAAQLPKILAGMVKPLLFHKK

female rabbits = details: s.c.; cited from earlier work

For “19a-methylprogesterone [19a-Methylprogesterone (Org OD 13-0)]”, the “RBA (Relative Binding Affinity)” value (hu-mPRα [1]) was 92.7%, the “binding to hu-mPRα (in words)” value (hu-mPRα [1]) was “relatively high affinity” and the “MAPK activation (phosphorylation of ERK)” value (hu-mPRα [2]) was “mPRα agonists”. The nPR antagonist activity (human PR-B) was “weak antagonist activity” and the “relative binding affinity for nPR” value (human nPR) was 2.3%.

In the case of C=C[C@]12CCC(=O)C=C1CC[C@H]1[C@@H]3CC[C@H](C(C)=O)[C@@]3(C)CC[C@@H]12 [10-ethenyl-19-norprogesterone], the “RBA (Relative Binding Affinity)” value (hu-mPRα [1]) is reported as 257.7%, the “binding to hu-mPRα (in words)” value (hu-mPRα [1]) is reported as “affinities higher than that of progesterone” and the “MAPK activation (phosphorylation of ERK)” value (hu-mPRα [2]) is reported as “mPRα agonists”. For the same compound, the nPR antagonist activity (human PR-B) was “weak antagonist activity” and the “relative binding affinity for nPR” value (human nPR) was 12.9%.

In the case of CC[C@H]1CC[C@H]2[C@@H]3CCC4=CC(=O)CC[C@]4(C)[C@H]3CC[C@]12C(C)=O [13-Acetyl-18-norpregn-4-en-3-one], the “RBA (Relative Binding Affinity)” value (hu-mPRα [1]) is given as <1%, the “binding to hu-mPRα (in words)” value (hu-mPRα [1]) is given as “lost all affinity” and the “progestational activity in comparison with progesterone” value (female rabbits) is given as 1/4.

In the case of CC(=O)[C@H]1CC[C@H]2[C@@H]3CCC4=CC(=O)CC[C@]4(C)[C@H]3CC[C@]12C(C)=O [13-Acetyl-18-norprogesterone], the “RBA (Relative Binding Affinity)” value (hu-mPRα [1]) is given as 49.9%, the “binding to hu-mPRα (in words)” value (hu-mPRα [1]) is given as “low binding affinities” and the “progestational activity in comparison with progesterone” value (female rabbits) is given as 1/3.

With C=C[C@]12CC[C@H]3[C@@H](CCC4=CC(=O)CC[C@@]43C)[C@@H]1CC[C@@H]2C(C)=O [13-ethenyl-18-norprogesterone] the “RBA (Relative Binding Affinity)” value (hu-mPRα [1]) was 168.2%, the “binding to hu-mPRα (in words)” value (hu-mPRα [1]) was “affinities higher than that of progesterone” and the “MAPK activation (phosphorylation of ERK)” value (hu-mPRα [2]) was “mPRα agonists”. For the same compound, the nPR agonist activity (human PR-B; PR-B and PRE-luciferase reporter in MCF-7 cells, 50 nM (19-CH2P4 also 1–50 nM)) was “showed nPR agonist activity”.

From PMC2858063 (Steroids, 2010)
